≈ marks a conversion by molar mass, not a printed value.
Key:
Hepatitis C virus = experiment: Antiviral activity against Hepatitis C virus subtype 1b infected in human Huh7 cells assessed as inhibition of viral RNA replication; assay type: functional, organism-based, Hepacivirus hominis, genotype 1b, Huh-7; conditions: Hepatitis C virus, genotype 1b, Huh-7; read-out: EC50
Procedure, shortened: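 Stable subgenomic HCV genotype 1b replicon in Huh-7 cells carrying a modified luciferase reporter. EC50 from duplicate or more determinations. Some inhibitors were also run in a 72 h replicon format, with HCV RNA normalized to total cellular RNA. Cytotoxicity checked as TC50.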

[1] = Inhibition of calf thymus DNA-directed RNA polymerase 2; design: species or system Bos taurus
[2] = Inhibition of histidine-tagged HCV NS5Bdelta21 by scintillation proximity assay; design: species or system Hepacivirus hominis
Procedure, shortened: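 Soluble truncated NS5B at 12 nM. Reaction contains 0.01% w/v BSA, with no dodecyl-β-D-maltoside or IGEPAL. Other conditions follow an earlier method. IC50 is the mean of duplicate experiments on two separate weighings.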

[3] = (§1) Permeability from apical to basolateral side of the human Caco-2 cells at pH 7.4; assay type: ADME, cell-based; conditions: Caco-2, pH 7.4, read-out: permeability
Procedure, shortened: (§2)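 Caco-2 permeability measured in the apical-to-basal direction at pH 7.4.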

Cytochrome P450 3A4 = Cytochrome P450 3A4 (Homo sapiens, UniProt P08684); experiment: Inhibition of CYP3A4; assay type: ADME
Chain of Cytochrome P450 3A4 (P08684 whole entry): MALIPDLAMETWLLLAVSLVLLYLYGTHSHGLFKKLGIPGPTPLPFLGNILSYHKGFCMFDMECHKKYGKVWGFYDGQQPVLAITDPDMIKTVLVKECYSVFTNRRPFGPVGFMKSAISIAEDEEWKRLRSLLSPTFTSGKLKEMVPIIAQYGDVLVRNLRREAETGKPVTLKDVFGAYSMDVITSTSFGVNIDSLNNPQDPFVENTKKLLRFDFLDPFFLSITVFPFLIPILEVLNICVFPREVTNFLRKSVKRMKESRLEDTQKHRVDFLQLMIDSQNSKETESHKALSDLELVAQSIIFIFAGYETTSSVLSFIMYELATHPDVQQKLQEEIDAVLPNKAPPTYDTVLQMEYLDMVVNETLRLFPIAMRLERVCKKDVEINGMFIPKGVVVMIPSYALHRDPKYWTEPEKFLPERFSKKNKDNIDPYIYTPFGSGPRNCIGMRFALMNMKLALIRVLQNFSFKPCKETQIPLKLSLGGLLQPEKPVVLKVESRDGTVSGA
Procedure, shortened: (§3)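 IC50s measured against CYP 1A2, 2C9, 2C19, 2D6 and 3A4 isozymes. The value reported is the lowest IC50, taken against the most sensitive isozyme.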

[4] = Half life in human liver microsomes at 2 uM; assay type: ADME, Microsome
Procedure, shortened: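 Human liver microsomes incubated with test compound at 2 µM. Stability reported as T1/2 in min.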

[5] = Lipophilicity, log D at pH 7.4; assay type: physicochemical; conditions: buffer
[6] = Equilibrium solubility at pH 7.2 with amorphous solid after 24 hrs by shake flask method; assay type: physicochemical; conditions: buffer
Cytochrome P450 2C19 = Cytochrome P450 2C19 (Homo sapiens, UniProt P33261); experiment: Inhibition of CYP2C19; assay type: ADME; procedure, shortened: as §3
Chain of Cytochrome P450 2C19 (P33261 whole entry): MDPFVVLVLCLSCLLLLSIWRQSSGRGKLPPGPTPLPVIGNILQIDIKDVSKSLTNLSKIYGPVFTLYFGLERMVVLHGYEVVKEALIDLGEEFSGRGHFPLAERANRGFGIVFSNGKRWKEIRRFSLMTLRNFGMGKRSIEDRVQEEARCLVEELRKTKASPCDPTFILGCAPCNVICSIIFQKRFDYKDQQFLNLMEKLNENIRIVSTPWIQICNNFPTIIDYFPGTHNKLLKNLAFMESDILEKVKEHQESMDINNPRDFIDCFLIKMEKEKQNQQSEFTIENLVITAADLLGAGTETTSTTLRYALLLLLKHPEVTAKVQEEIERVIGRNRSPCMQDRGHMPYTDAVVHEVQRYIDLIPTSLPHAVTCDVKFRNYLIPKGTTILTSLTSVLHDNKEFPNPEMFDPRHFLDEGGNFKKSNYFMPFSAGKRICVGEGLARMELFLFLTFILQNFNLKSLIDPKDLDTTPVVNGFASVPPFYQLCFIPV

Caco-2 = experiment: as §1; assay type: ADME, cell-based; conditions: caco-2, pH 7.4, BLD = below limit of detection; procedure, shortened: as §2
Cytochrome P450 2C9 = Cytochrome P450 2C9 (Homo sapiens, UniProt P11712); experiment: Inhibition of CYP2C9; assay type: ADME; procedure, shortened: as §3
Chain of Cytochrome P450 2C9 (P11712 whole entry): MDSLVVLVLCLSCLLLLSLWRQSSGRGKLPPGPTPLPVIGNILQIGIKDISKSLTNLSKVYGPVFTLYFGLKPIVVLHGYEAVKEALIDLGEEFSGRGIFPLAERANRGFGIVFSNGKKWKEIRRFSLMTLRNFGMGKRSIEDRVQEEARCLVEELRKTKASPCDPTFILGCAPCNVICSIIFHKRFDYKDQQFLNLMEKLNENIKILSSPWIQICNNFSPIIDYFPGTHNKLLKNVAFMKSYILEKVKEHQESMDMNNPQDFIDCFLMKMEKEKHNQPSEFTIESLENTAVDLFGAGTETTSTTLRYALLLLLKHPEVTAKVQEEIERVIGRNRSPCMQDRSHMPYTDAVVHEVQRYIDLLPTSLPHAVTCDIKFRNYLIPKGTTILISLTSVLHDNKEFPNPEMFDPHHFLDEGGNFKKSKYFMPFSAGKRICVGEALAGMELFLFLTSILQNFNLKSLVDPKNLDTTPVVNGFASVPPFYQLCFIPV

[7] = Half life in rat liver microsomes at 2 uM; assay type: ADME, Microsome

Compound	EC50 (Hepatitis C virus) [nM]	IC50 [1] [nM]	IC50 [2] [nM]	Papp A→B [3] [×10⁻⁶ cm/s]	half-life at 2 µM [4] [h]	solubility thermodynamic at 24 h [6] [µg/mL]	other results
CN(C)C(=O)Cn1c(-c2ccccc2)c(C2CCCCC2)c2ccc(C(=O)O)cc21	1400	> 250000	40	–	–	–	–
O=C(O)c1ccc2c(C3CCCCC3)c(-c3ccccc3)n(CC(=O)N3CCOCC3)c2c1	700	> 250000	70	–	–	–	–
CN(C)C(=O)Cn1c(-c2ccoc2)c(C2CCCCC2)c2ccc(C(=O)O)cc21	800	> 250000	20	12.8	4.17	240 (≈ 608 µM)	IC50 (Cytochrome P450 3A4): >= 26 uM; logD [5]: 1.45
Cn1c(-c2ccoc2)c(C2CCCCC2)c2ccc(C(=O)O)cc21	4200	–	16	–	–	–	logD [5]: 3.26
O=C(O)c1ccc2c(C3CCCCC3)c(-c3cc4ccccc4s3)n(CC(=O)N3CCC(N4CCCC4)CC3)c2c1	1000	> 250000	160	–	–	–	–
O=C(O)c1ccc2c(C3CCCCC3)c(-c3ccccc3)n(CC(=O)N3CCC(N4CCCC4)CC3)c2c1	380	> 250000	40	< 0.1	1.85	47 (≈ 91.5 µM)	–
O=C(O)c1ccc2c(C3CCCCC3)c(-c3ccco3)n(CC(=O)N3CCC(N4CCCC4)CC3)c2c1	1200	> 250000	30	–	–	–	–
O=C(O)c1ccc2c(C3CCCCC3)c(-c3cnccn3)n(CC(=O)N3CCC(N4CCCC4)CC3)c2c1	10000	> 250000	60	–	–	–	–
O=C(O)c1ccc2c(C3CCCCC3)c(-c3ccoc3)n(CC(=O)N3CCC(N4CCCC4)CC3)c2c1	380	> 250000	20	1.4	> 5	79 (≈ 157 µM)	–
O=C(O)c1ccc2c(C3CCCCC3)c(-c3ccoc3)n(CC(=O)N3CCC(N4CCCCC4)CC3)c2c1	780	> 250000	30	–	–	–	–
O=C(O)c1ccc2c(C3CCCCC3)c(-c3ccsc3)n(CC(=O)N3CCC(N4CCCC4)CC3)c2c1	1000	> 250000	30	–	–	–	–
CN1CCCN(C(=O)Cn2c(-c3ccoc3)c(C3CCCCC3)c3ccc(C(=O)O)cc32)CC1	330	> 250000	20	–	–	–	–
O=C(O)c1ccc2c(C3CCCCC3)c(-c3cccs3)n(CC(=O)N3CCC(N4CCCC4)CC3)c2c1	460	> 250000	20	0.2	> 5	60 (≈ 115 µM)	IC50 (Cytochrome P450 2C19): ≥ 11000 nM
CN(C)C(=O)Cn1c(-c2cccs2)c(C2CCCCC2)c2ccc(C(=O)O)cc21	600	> 250000	20	–	–	–	–
CCN1CCN(C(=O)Cn2c(-c3ccoc3)c(C3CCCCC3)c3ccc(C(=O)O)cc32)CC1	410	> 250000	30	6.5	> 5	12 (≈ 25.9 µM)	IC50 (Cytochrome P450 3A4; read-out: IC50): ≥ 16000 nM
CC(C)N1CCN(C(=O)Cn2c(-c3ccoc3)c(C3CCCCC3)c3ccc(C(=O)O)cc32)CC1	830	> 250000	40	7	> 5	18 (≈ 37.7 µM)	IC50 (Cytochrome P450 3A4; read-out: IC50): ≥ 8000 nM
O=C(O)c1ccc2c(C3CCCCC3)c(-c3cc4ccccc4s3)n(CC(=O)N3CCOCC3)c2c1	1100	> 250000	160	–	–	–	–
CN1CCN(C(=O)Cn2c(-c3ccoc3)c(C3CCCCC3)c3ccc(C(=O)O)cc32)CC1	450	> 250000	40	1.7	1.17	7 (≈ 15.6 µM)	–
O=C(O)c1ccc2c(C3CCCCC3)c(-c3cccs3)n(CC(=O)N3CCOCC3)c2c1	600	> 250000	30	–	–	–	–
CN(C)C(=O)Cn1c(-c2cc3ccccc3s2)c(C2CCCCC2)c2ccc(C(=O)O)cc21	2500	> 250000	210	–	–	–	–
O=C(O)c1ccc2c(C3CCCCC3)c(-c3ccco3)n(CC(=O)N3CCOCC3)c2c1	1000	> 250000	40	–	–	–	–
O=C(O)c1ccc2c(C3CCCCC3)c(-c3ccsc3)n(CC(=O)N3CCOCC3)c2c1	330	> 250000	40	–	–	–	–
CN(C)C(=O)Cn1c(-c2ccco2)c(C2CCCCC2)c2ccc(C(=O)O)cc21	1500	> 250000	40	–	–	–	–
CN(C)C(=O)Cn1c(-c2ccsc2)c(C2CCCCC2)c2ccc(C(=O)O)cc21	640	> 250000	40	–	–	–	–
CN(CCO)C(=O)Cn1c(-c2ccoc2)c(C2CCCCC2)c2ccc(C(=O)O)cc21	1500	> 250000	20	–	4.58	1300 (≈ 3060 µM)	permeability (Caco-2): BLD
CN1CCC(N(C)C(=O)Cn2c(-c3ccoc3)c(C3CCCCC3)c3ccc(C(=O)O)cc32)CC1	130	> 250000	20	0.2	> 5	290 (≈ 607 µM)	–
CN(C)C(=O)Cn1c(-c2ccccn2)c(C2CCCCC2)c2ccc(C(=O)O)cc21	3400	> 250000	240	–	–	–	–
O=C(O)c1ccc2c(C3CCCCC3)c(-c3ccoc3)n(CC(=O)N3CCOCC3)c2c1	600	> 250000	30	5.2	> 5	105 (≈ 241 µM)	IC50 (Cytochrome P450 2C9): ≥ 24000 nM; half-life at 2 µM [7]: 4.8 h

From ChEMBL document CHEMBL1156857, “N-Acetamideindolecarboxylic acid allosteric 'finger-loop' inhibitors of the hepatitis C virus NS5B polymerase: discovery and initial optimization studies” (Bioorg Med Chem Lett, 2010)
